This passage reports Activity and IC50 results from ChEMBL document CHEMBL1155278, “3,4-Diaryl-isoxazoles and -imidazoles as potent dual inhibitors of p38alpha mitogen activated protein kinase and casein kinase 1delta” (J Med Chem, 2009).

Assay [1] concerns the target Insulin receptor (Homo sapiens) (UniProt P06213). As to the kind of experiment: Inhibition of histidine-tagged IR assessed as residual activity at 0.1 uM by Cherenkov counting relative to control in presence of 20 uM ATP. In outline:
(§1)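 Single-concentration screen at 0.1 μM in a 76-kinase panel. ATP for each kinase was set near its Km for ATP. Residual activity is given as a percentage of control assays without compound, mean of n = 3 ± SD.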

Assay [2] deals with Casein kinase I isoform delta (Homo sapiens, UniProt P48730). The assay is described as follows: Inhibition of recombinant CK1delta kinase domain by Cherenkov counting.
Assay [3] has as its target Casein kinase I isoform epsilon (Homo sapiens, UniProt P49674). The assay is described as follows: Inhibition of recombinant CK1epsilon by Cherenkov counting in presence of 20 uM ATP.
Assay [4] deals with Mitogen-activated protein kinase 3 (Homo sapiens) (UniProt P27361). As to the kind of experiment: Inhibition of ERK1 assessed as residual activity at 0.1 uM by Cherenkov counting relative to control in presence of 5 uM ATP. In outline:
(§2)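 Single-concentration screen at 0.1 µM across a panel of 76 protein kinases. Each kinase was run at an ATP concentration approximating its ATP Km. Results are % mean residual activity versus control assays without compound (n = 3 ± SD).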

For assay [5], the target named is T1, Serine/threonine-protein kinase Sgk1 (Homo sapiens) (UniProt O00141).
T1 sequence (whole entry): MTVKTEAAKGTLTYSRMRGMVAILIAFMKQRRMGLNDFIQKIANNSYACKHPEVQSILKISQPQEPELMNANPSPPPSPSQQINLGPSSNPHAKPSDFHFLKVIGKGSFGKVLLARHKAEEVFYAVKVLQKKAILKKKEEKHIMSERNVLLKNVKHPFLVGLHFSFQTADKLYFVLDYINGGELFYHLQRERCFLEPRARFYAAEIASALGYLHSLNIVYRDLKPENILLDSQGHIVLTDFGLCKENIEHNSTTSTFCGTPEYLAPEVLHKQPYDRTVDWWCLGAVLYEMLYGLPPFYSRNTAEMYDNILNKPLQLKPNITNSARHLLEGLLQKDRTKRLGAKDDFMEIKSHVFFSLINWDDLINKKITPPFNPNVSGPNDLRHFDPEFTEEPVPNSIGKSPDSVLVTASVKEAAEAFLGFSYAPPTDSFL
The assay is described as follows: Inhibition of SGK1 assessed as residual activity at 0.1 uM by Cherenkov counting relative to control in presence of 20 uM ATP. In outline: as §1

Assay [6] in a line: Inhibition of AMPK assessed as residual activity at 0.1 uM by Cherenkov counting relative to control in presence of 50 uM ATP. Summed up: as §2
The target of assay [7] is MAP/microtubule affinity-regulating kinase 3 (Homo sapiens) (UniProt P27448). As to the kind of experiment: Inhibition of MARK3 assessed as residual activity at 0.1 uM by Cherenkov counting relative to control in presence of 5 uM ATP. Summed up:
(§3)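 Single-concentration selectivity screen at 0.1 μM against a panel of 76 protein kinases. Each kinase was run at an ATP level approximating its Km for ATP. Output is mean residual activity as % of the control assay without compound, n = 3 ± SD.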

In assay [8] the target is Serine/threonine-protein kinase pim-2 (Homo sapiens) (UniProt Q9P1W9). As to the kind of experiment: Inhibition of PIM2 assessed as residual activity at 0.1 uM by Cherenkov counting relative to control in presence of 5 uM ATP. In outline: as §3
Assay [9] concerns the target Serine/threonine-protein kinase PAK 4 (Homo sapiens) (UniProt O96013). The assay is described as follows: Inhibition of PAK4 assessed as residual activity at 0.1 uM by Cherenkov counting relative to control in presence of 5 uM ATP. Summed up:
as §3

Assay [10] concerns the target Proto-oncogene tyrosine-protein kinase Src (Homo sapiens) (UniProt P12931). As to the kind of experiment: Inhibition of Src assessed as residual activity at 0.1 uM by Cherenkov counting relative to control in presence of 50 uM ATP. In outline:
as §1

Assay [11] addresses Ribosomal protein S6 kinase beta-1 (Homo sapiens) (UniProt P23443). As to the kind of experiment: Inhibition of S6K1 assessed as residual activity at 10 uM by Cherenkov counting relative to control in presence of 20 uM ATP. Summed up: (§4)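 Single-concentration profiling at 10 μM in a 78-kinase panel. Kinase activity is expressed as a percentage of control assays run without compound.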

The target of assay [12] is Rho-associated protein kinase 2 (Homo sapiens) (UniProt O75116). As to the kind of experiment: Inhibition of ROCK2 assessed as residual activity at 10 uM by Cherenkov counting relative to control in presence of 20 uM ATP. Summed up: as §4
Assay [13] addresses MAP kinase-interacting serine/threonine-protein kinase 1 (Homo sapiens) (UniProt Q9BUB5). The assay is described as follows: Inhibition of MNK1 assessed as residual activity at 10 uM by Cherenkov counting relative to control in presence of 50 uM ATP.
A short description of assay [14]: Inhibition of PHK assessed as residual activity at 10 uM by Cherenkov counting relative to control.
The target of assay [15] is Cyclin-dependent kinase 2/cyclin A (Homo sapiens) (UniProt P24941+P20248+P78396). As to the kind of experiment: Inhibition of CDK2/cyclin A assessed as residual activity at 10 uM by Cherenkov counting relative to control in presence of 20 uM ATP. It is filed as protein-complex assay. In outline: (§5)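 Single-point profiling at 10 µM in a panel of 78 protein kinases. Kinase activity is expressed as a percentage relative to control assays without compound.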

Assay [16] addresses T2, Dual specificity tyrosine-phosphorylation-regulated kinase 3 (Homo sapiens) (UniProt O43781).
T2 sequence (whole entry): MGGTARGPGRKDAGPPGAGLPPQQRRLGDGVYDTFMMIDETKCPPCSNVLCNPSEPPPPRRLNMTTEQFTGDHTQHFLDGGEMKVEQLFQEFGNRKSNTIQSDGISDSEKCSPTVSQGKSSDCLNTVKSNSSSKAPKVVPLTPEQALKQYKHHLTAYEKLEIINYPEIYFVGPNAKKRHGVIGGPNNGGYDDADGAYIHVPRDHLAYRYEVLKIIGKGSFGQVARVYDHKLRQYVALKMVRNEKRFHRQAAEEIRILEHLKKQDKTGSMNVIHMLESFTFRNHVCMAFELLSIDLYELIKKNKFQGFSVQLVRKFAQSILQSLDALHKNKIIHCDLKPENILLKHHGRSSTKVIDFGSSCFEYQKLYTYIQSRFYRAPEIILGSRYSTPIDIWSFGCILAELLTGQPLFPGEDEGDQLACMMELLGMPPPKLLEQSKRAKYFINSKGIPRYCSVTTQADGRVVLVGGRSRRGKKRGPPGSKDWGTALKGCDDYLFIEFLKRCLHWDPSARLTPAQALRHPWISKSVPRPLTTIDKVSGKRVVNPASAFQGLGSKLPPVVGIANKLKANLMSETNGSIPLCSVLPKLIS
The assay is described as follows: Inhibition of DYRK3 assessed as residual activity at 10 uM by Cherenkov counting relative to control in presence of 5 uM ATP. Summed up: as §5

In assay [17] the target is Ephrin type-A receptor 2 (Homo sapiens) (UniProt P29317). As to the kind of experiment: Inhibition of EPHA2 assessed as residual activity at 10 uM by Cherenkov counting relative to control in presence of 50 uM ATP. Summed up: as §5

Sequence of Mitogen-activated protein kinase 3 (Homo sapiens) (P27361 whole entry): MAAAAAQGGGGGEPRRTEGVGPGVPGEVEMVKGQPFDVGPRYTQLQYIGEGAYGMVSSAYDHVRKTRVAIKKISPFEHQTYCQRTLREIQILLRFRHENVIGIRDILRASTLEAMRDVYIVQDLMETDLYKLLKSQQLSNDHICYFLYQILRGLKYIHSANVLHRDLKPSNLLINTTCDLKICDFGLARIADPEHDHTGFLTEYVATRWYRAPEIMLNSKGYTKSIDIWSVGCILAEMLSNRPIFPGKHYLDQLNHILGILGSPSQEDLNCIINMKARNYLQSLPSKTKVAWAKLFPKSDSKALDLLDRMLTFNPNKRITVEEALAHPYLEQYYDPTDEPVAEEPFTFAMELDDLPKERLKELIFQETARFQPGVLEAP
Sequence of Proto-oncogene tyrosine-protein kinase Src (Homo sapiens) (P12931 2-536 limits assumed): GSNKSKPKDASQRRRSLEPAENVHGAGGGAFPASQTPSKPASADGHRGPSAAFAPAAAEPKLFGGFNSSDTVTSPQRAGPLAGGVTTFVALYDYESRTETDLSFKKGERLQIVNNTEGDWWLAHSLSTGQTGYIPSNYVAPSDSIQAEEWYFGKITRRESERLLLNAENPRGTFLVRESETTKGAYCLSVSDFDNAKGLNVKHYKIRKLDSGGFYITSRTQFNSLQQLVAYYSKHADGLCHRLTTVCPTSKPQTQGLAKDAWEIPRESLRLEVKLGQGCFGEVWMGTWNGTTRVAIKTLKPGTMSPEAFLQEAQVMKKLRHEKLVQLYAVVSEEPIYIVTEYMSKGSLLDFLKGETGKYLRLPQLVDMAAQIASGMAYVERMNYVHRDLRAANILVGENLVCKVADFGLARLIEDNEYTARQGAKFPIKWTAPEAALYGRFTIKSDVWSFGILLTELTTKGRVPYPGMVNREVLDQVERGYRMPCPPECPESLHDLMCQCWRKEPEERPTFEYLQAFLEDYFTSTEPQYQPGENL
Sequence of Casein kinase I isoform delta (P48730 whole entry, the tested form may be a part, canonical isoform): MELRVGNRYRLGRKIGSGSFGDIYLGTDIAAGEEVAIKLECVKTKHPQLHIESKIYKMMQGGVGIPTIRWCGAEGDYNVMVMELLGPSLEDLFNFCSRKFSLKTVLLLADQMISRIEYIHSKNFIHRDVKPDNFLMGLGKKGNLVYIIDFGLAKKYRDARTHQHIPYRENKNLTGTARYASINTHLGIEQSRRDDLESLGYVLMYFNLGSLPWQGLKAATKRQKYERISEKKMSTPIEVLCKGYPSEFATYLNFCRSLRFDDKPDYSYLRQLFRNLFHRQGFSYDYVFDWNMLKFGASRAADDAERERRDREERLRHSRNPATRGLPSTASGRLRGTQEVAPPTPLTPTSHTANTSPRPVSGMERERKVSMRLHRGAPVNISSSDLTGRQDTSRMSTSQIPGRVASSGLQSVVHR
Sequence of Serine/threonine-protein kinase pim-2 (Homo sapiens) (Q9P1W9 whole entry, looked up): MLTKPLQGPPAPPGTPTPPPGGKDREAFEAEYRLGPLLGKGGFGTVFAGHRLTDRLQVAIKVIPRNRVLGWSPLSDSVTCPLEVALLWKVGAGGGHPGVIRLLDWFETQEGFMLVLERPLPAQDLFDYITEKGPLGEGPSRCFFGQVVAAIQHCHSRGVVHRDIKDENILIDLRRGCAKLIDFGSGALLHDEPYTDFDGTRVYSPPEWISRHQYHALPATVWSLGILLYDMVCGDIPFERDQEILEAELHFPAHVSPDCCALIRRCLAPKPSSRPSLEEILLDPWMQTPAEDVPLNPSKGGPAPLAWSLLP
Sequence of Rho-associated protein kinase 2 (Homo sapiens) (O75116 whole entry, looked up): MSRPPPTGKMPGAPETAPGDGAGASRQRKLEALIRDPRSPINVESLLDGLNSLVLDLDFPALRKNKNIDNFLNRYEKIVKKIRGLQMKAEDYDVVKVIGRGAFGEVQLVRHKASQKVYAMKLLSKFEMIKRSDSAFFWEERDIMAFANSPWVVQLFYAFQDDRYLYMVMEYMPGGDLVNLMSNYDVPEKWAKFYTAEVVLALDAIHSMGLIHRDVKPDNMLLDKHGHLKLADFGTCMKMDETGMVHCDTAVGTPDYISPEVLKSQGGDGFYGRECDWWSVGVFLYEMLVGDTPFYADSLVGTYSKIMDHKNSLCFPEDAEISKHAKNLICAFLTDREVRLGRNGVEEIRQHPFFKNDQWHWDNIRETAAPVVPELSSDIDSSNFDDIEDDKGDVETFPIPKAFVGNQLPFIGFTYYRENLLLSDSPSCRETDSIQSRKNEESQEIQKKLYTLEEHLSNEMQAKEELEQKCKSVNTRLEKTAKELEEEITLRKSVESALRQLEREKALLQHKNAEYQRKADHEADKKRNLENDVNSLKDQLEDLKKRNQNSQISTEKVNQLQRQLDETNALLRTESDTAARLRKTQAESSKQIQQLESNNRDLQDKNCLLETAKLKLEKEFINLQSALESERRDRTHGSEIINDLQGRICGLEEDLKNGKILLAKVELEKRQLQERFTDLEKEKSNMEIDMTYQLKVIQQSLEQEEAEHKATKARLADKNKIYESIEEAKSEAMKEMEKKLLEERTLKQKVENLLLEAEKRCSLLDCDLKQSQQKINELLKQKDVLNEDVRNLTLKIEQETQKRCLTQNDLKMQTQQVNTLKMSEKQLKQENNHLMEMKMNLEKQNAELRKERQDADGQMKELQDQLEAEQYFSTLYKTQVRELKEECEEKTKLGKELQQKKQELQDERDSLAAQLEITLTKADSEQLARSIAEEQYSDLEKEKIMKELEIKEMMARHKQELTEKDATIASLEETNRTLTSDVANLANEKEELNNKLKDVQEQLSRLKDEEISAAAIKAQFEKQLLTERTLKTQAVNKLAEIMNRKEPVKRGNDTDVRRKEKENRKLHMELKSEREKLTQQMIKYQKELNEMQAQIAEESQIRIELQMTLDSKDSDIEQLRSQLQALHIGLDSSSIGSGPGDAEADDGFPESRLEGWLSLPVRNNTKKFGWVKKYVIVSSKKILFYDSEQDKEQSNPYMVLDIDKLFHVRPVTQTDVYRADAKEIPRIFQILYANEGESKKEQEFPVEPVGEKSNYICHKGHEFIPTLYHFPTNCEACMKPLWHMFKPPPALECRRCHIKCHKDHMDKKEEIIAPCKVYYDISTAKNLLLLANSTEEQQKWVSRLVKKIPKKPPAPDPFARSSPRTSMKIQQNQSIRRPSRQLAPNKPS
Sequence of Ribosomal protein S6 kinase beta-1 (Homo sapiens) (P23443 whole entry, looked up): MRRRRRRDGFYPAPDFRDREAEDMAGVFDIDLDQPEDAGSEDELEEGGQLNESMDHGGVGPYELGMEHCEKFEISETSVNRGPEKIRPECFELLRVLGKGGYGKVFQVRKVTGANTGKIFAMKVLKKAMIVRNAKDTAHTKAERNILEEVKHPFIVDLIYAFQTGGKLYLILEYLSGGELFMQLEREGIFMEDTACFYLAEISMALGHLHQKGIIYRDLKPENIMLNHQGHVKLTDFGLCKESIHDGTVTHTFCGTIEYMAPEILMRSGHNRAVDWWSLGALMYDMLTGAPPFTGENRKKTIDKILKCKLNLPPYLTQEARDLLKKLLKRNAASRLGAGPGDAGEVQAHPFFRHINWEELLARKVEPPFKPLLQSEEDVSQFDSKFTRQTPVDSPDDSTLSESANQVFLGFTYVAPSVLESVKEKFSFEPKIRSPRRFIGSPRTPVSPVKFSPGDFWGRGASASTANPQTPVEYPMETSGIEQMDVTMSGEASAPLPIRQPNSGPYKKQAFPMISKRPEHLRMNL
Sequence of Casein kinase I isoform epsilon (P49674 whole entry, canonical isoform): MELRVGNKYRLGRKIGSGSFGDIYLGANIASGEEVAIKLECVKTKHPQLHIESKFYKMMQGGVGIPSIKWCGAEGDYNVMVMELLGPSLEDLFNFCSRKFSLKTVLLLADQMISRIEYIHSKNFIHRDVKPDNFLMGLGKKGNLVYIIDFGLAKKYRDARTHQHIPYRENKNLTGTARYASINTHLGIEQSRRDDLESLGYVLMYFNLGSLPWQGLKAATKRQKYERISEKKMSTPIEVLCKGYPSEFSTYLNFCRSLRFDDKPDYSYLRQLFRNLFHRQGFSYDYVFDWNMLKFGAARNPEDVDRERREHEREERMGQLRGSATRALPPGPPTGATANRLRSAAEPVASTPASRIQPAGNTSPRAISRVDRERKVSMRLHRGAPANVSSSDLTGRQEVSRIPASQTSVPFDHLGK
Sequence of MAP kinase-interacting serine/threonine-protein kinase 1 (Homo sapiens) (Q9BUB5 whole entry, looked up): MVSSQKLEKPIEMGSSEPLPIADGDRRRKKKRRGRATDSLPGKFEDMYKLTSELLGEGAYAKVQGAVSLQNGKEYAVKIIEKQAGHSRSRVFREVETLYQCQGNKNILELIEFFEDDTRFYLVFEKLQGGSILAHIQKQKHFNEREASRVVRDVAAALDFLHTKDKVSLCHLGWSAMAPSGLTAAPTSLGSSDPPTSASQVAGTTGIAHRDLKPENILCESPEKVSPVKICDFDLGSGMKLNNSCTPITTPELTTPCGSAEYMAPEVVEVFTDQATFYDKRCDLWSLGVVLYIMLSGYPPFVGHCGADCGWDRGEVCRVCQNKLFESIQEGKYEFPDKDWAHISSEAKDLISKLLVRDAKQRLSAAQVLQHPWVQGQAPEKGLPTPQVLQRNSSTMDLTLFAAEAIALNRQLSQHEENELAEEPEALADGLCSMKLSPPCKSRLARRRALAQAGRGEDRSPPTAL
Sequence of Serine/threonine-protein kinase PAK 4 (Homo sapiens) (O96013 whole entry, looked up): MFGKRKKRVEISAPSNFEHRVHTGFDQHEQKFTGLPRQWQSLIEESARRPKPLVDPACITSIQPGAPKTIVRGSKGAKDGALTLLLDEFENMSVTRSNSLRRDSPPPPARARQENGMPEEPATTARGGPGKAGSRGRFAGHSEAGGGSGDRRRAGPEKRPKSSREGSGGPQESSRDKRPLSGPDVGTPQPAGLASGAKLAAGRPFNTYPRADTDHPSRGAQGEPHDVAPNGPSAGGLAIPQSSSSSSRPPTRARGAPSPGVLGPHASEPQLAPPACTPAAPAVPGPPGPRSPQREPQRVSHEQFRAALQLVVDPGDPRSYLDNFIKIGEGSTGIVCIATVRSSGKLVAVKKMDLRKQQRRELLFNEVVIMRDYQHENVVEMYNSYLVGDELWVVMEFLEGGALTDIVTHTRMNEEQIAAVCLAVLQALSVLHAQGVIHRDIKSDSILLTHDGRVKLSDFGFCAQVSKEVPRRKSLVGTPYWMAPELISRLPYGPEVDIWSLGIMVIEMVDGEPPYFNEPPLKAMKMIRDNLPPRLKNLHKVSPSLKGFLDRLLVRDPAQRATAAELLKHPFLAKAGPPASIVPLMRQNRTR

Take `COc1ccc(/C=C/C(=O)Nc2cc(-c3[nH]c(SC)nc3-c3ccc(F)cc3)ccn2)c(OC)c1`: the Activity was 94% in [1]; 94% in assay [4]; 87% in assay [5]; 92% in assay [6]; 87% in assay [7]; 87% in [8]. The Activity in assay [9] is 81%; in [10], 49%. For the same compound, the half-maximal inhibitory concentration (IC50) was 4 nM in assay [2] and 73 nM in assay [3].

As to `CC(C)c1onc(-c2ccc(F)cc2)c1-c1ccncc1`, the Activity in assay [11] turned out to be 89%; in assay [12], 76%; in assay [13], 96%; in assay [14], 96%; in assay [15], 96%; in [16] it was 97%. Further, the Activity in assay [17] came out at 79%.

In the case of `CC(C)c1noc(-c2ccc(F)cc2)c1-c1ccncc1`, the Activity is 98% in assay [11]; 77% in [12]; 89% in assay [13]; 99% in assay [14]; 98% in assay [15]; 101% in assay [16]. Further, the Activity in assay [17] was determined as 81%.

On to `COc1ccc(/C=C/C(=O)Nc2cc(-c3[nH]c([S+](C)[O-])nc3-c3ccc(F)cc3)ccn2)c(OC)c1` (centres undefined), for which the Activity in [1] stood at 94%; in assay [4], 101%; in assay [5], 87%; in assay [6], 99%; in assay [7], 89%; in assay [8], 101%. Also, the Activity in assay [9] is 98%; in assay [10], 63%. For the same compound, the IC50 in assay [2] was found to be 5 nM; in assay [3], 447 nM.

Usually IC50 stands for the concentration needed to halve the response being measured.
